According to ChEMBL document CHEMBL3286116, “Synthesis, biological evaluation and structure-activity correlation study of a series of imidazol-based compounds as Candida albicans inhibitors” (Eur J Med Chem, 2014):
Values after ≈ are worked out from the molar mass of the structure shown.

Tests used:
Assay type in all cases: functional
Candida albicans [1] = assay: Antifungal activity against Candida albicans ATCC 90028 after 48 hrs by CLSI broth microdilution method; conditions: ATCC 90028, 48 h
In short: (§1)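 Yeast CLSI broth microdilution (M27-A3). Compounds dissolved in DMSO at 100× the top test concentration, then diluted as serial two-fold dilutions in RPMI 1640 to final 0.125–64. Inoculum was 1.0–1.5 × 10^3 cells mL−1, incubated at 35 °C and read for growth at 48 h. MIC is the lowest concentration giving ≥50% growth inhibition versus growth control. Reported as the median of five replicates and as the geometric mean.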

Candida albicans [2] = assay: Antifungal activity against Candida albicans ATCC 20891 after 48 hrs by CLSI broth microdilution method; conditions: ATCC 20891, 48 h; in short: as §1
Candida albicans [3] = assay: Antifungal activity against Candida albicans PMC 1011 after 48 hrs by CLSI broth microdilution method; conditions: PMC 1011, 48 h; in short: as §1
Pichia kudriavzevii [4] = assay: Antifungal activity against Candida krusei DSM 6128 after 48 hrs by CLSI broth microdilution method; conditions: DSM 6128, 48 h; in short: as §1
Pichia kudriavzevii [5] = assay: Antifungal activity against Candida krusei PMC 0613 after 48 hrs by CLSI broth microdilution method; conditions: PMC 0613, 48 h; in short: as §1
Candida tropicalis [6] = assay: Antifungal activity against Candida tropicalis PMC 0910 after 48 hrs by CLSI broth microdilution method; conditions: PMC 0910, 48 h; in short: as §1
Candida tropicalis [7] = assay: Antifungal activity against Candida tropicalis DSM 11953 after 48 hrs by CLSI broth microdilution method; conditions: DSM 11953, 48 h; in short: as §1
Candida parapsilosis [8] = assay: Antifungal activity against Candida parapsilosis DSM 11224 after 48 hrs by CLSI broth microdilution method; conditions: Lodderomyces parapsilosis, DSM 11224, 48 h; in short: as §1
Candida parapsilosis [9] = assay: Antifungal activity against Candida parapsilosis ATCC 22019 after 48 hrs by CLSI broth microdilution method; conditions: Lodderomyces parapsilosis, ATCC 22019, 48 h; in short: as §1
Nakaseomyces glabratus [10] = assay: Antifungal activity against Candida glabrata PMC 0805 after 48 hrs by CLSI broth microdilution method; conditions: PMC 0805, 48 h; in short: as §1
Nakaseomyces glabratus [11] = assay: Antifungal activity against Candida glabrata PMC 0807 after 48 hrs by CLSI broth microdilution method; conditions: PMC 0807, 48 h; in short: as §1
Cryptococcus neoformans [12] = assay: Antifungal activity against Cryptococcus neoformans PMC 2123 after 72 hrs by CLSI broth microdilution method; conditions: PMC 2123, 72 h
In short: (§2)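 Cryptococcus neoformans tested by CLSI broth microdilution in RPMI 1640, with serial two-fold dilutions from DMSO stocks at 100× the top concentration, final 0.125–64. Inoculum was 1.0–1.5 × 10^3 cells mL−1 at 35 °C, with growth read at 72 h. MIC is the lowest concentration with ≥50% growth inhibition versus control. Median of five replicates, plus geometric mean.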

Cryptococcus neoformans [13] = assay: Antifungal activity against Cryptococcus neoformans PMC 2136 after 72 hrs by CLSI broth microdilution method; conditions: PMC 2136, 72 h; in short: as §2
Cryptococcus neoformans [14] = assay: Antifungal activity against Cryptococcus neoformans PMC 2115 after 72 hrs by CLSI broth microdilution method; conditions: PMC 2115, 72 h; in short: as §2
Cryptococcus neoformans [15] = assay: Antifungal activity against Cryptococcus neoformans PMC 2103 after 72 hrs by CLSI broth microdilution method; conditions: PMC 2103, 72 h; in short: as §2
Cryptococcus neoformans [16] = assay: Antifungal activity against Cryptococcus neoformans PMC 2107 after 72 hrs by CLSI broth microdilution method; conditions: PMC 2107, 72 h; in short: as §2
Cryptococcus neoformans [17] = assay: Antifungal activity against Cryptococcus neoformans PMC 2102 after 72 hrs by CLSI broth microdilution method; conditions: PMC 2102, 72 h; in short: as §2
Cryptococcus neoformans [18] = assay: Antifungal activity against Cryptococcus neoformans DSM 11959 after 72 hrs by CLSI broth microdilution method; conditions: DSM 11959, 72 h; in short: as §2
Cryptococcus neoformans [19] = assay: Antifungal activity against Cryptococcus neoformans PMC 2111 after 72 hrs by CLSI broth microdilution method; conditions: PMC 2111, 72 h; in short: as §2
[20] = system: Trichophyton mentagrophytes; assay: Antifungal activity against Trichophyton mentagrophytes DSM 4870 after 72 hrs by CLSI broth microdilution method; conditions: DSM 4870, 72 h
In short: (§3)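 Dermatophytes tested by CLSI broth microdilution for filamentous fungi (M38-A2). Serial two-fold dilutions of DMSO-dissolved compound in RPMI 1640, final 0.125–64. Inoculum was 0.4–5 × 10^4 CFU mL−1, incubated at 35 °C and read at 72 h. MIC80 is the lowest concentration giving ≥80% growth inhibition versus growth control. Median of five replicates, plus geometric mean.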

[21] = system: Trichophyton mentagrophytes; assay: Antifungal activity against Trichophyton mentagrophytes PMC 6515 after 72 hrs by CLSI broth microdilution method; conditions: PMC 6515, 72 h; in short: as §3
[22] = system: Trichophyton mentagrophytes; assay: Antifungal activity against Trichophyton mentagrophytes PMC 6531 after 72 hrs by CLSI broth microdilution method; conditions: PMC 6531, 72 h; in short: as §3
[23] = system: Trichophyton mentagrophytes; assay: Antifungal activity against Trichophyton mentagrophytes PMC 6509 after 72 hrs by CLSI broth microdilution method; conditions: PMC 6509, 72 h; in short: as §3
[24] = system: Trichophyton mentagrophytes; assay: Antifungal activity against Trichophyton mentagrophytes PMC 6503 after 72 hrs by CLSI broth microdilution method; conditions: PMC 6503, 72 h; in short: as §3
[25] = system: Trichophyton mentagrophytes; assay: Antifungal activity against Trichophyton mentagrophytes PMC 6552 after 72 hrs by CLSI broth microdilution method; conditions: PMC 6552, 72 h; in short: as §3
Nannizzia gypsea [26] = assay: Antifungal activity against Microsporum gypseum PMC 7303 after 72 hrs by CLSI broth microdilution method; conditions: PMC 7303, 72 h; in short: as §3
Nannizzia gypsea [27] = assay: Antifungal activity against Microsporum gypseum PMC 7331 after 72 hrs by CLSI broth microdilution method; conditions: PMC 7331, 72 h; in short: as §3
Nannizzia gypsea [28] = assay: Antifungal activity against Microsporum gypseum DSM 3824 after 72 hrs by CLSI broth microdilution method; conditions: DSM 3824, 72 h; in short: as §3
Candida albicans [29] = assay: Antifungal activity against Candida albicans ATCC 24433 after 48 hrs by CLSI broth microdilution method; conditions: ATCC 24433, 48 h; in short: as §1
Candida albicans [30] = assay: Antifungal activity against Candida albicans ATCC 3153 after 48 hrs by CLSI broth microdilution method; conditions: ATCC 3153, 48 h; in short: as §1
Candida albicans [31] = assay: Antifungal activity against Candida albicans ATCC 10231 after 48 hrs by CLSI broth microdilution method; conditions: ATCC 10231, 48 h; in short: as §1
Candida albicans [32] = assay: Antifungal activity against Candida albicans ATCC 76615 after 48 hrs by CLSI broth microdilution method; conditions: ATCC 76615, 48 h; in short: as §1
Candida albicans [33] = assay: Antifungal activity against Candida albicans ATCC 10261 after 48 hrs by CLSI broth microdilution method; conditions: ATCC 10261, 48 h; in short: as §1

Row | MIC50 (Candida albicans [1]) [µg/mL] | MIC50 (Candida albicans [2]) [µg/mL] | MIC50 (Candida albicans [3]) [µg/mL] | MIC50 (Pichia kudriavzevii [4]) [µg/mL] | MIC50 (Pichia kudriavzevii [5]) [µg/mL] | MIC50 (Candida tropicalis [6]) [µg/mL] | MIC50 (Candida tropicalis [7]) [µg/mL] | MIC50 (Candida parapsilosis [8]) [µg/mL] | MIC50 (Candida parapsilosis [9]) [µg/mL] | MIC50 (Nakaseomyces glabratus [10]) [µg/mL] | MIC50 (Nakaseomyces glabratus [11]) [µg/mL] | MIC50 (Cryptococcus neoformans [12]) [µg/mL] | MIC50 (Cryptococcus neoformans [13]) [µg/mL] | MIC50 (Cryptococcus neoformans [14]) [µg/mL] | MIC50 (Cryptococcus neoformans [15]) [µg/mL] | MIC50 (Cryptococcus neoformans [16]) [µg/mL] | MIC50 (Cryptococcus neoformans [17]) [µg/mL] | MIC50 (Cryptococcus neoformans [18]) [µg/mL] | MIC50 (Cryptococcus neoformans [19]) [µg/mL] | MIC80 [20] [µg/mL] | SMILES | also measured
1 | 4 (≈ 9.08 µM) | 8 (≈ 18.2 µM) | 4 (≈ 9.08 µM) | 16 (≈ 36.3 µM) | 4 (≈ 9.08 µM) | 16 (≈ 36.3 µM) | 32 (≈ 72.7 µM) | 2 (≈ 4.54 µM) | 16 (≈ 36.3 µM) | 8 (≈ 18.2 µM) | 32 (≈ 72.7 µM) | 16 (≈ 36.3 µM) | 2 (≈ 4.54 µM) | 16 (≈ 36.3 µM) | 2 (≈ 4.54 µM) | 1 (≈ 2.27 µM) | 8 (≈ 18.2 µM) | 4 (≈ 9.08 µM) | 8 (≈ 18.2 µM) | 32 (≈ 72.7 µM) | O=C(OC(Cn1ccnc1)c1ccc(F)cc1)N1CCN(c2ncccc2[N+](=O)[O-])CC1 (centres undefined) | MIC80 [21]: 32 µg/mL (≈ 72.7 µM); MIC80 [22]: 32 µg/mL (≈ 72.7 µM); MIC80 [23]: 64 µg/mL (≈ 145 µM); MIC80 [24]: 32 µg/mL (≈ 72.7 µM); MIC80 [25]: 32 µg/mL (≈ 72.7 µM); MIC80 (Nannizzia gypsea [26]): 64 µg/mL (≈ 145 µM); MIC80 (Nannizzia gypsea [27]): 32 µg/mL (≈ 72.7 µM); MIC80 (Nannizzia gypsea [28]): 32 µg/mL (≈ 72.7 µM); MIC50 (Candida albicans [29]): 8 µg/mL (≈ 18.2 µM); MIC50 (Candida albicans [30]): 16 µg/mL (≈ 36.3 µM); MIC50 (Candida albicans [31]): 16 µg/mL (≈ 36.3 µM); MIC50 (Candida albicans [32]): 64 µg/mL (≈ 145 µM); MIC50 (Candida albicans [33]): 8 µg/mL (≈ 18.2 µM)
2 | 128 (≈ 255 µM) | 128 (≈ 255 µM) | 128 (≈ 255 µM) | 128 (≈ 255 µM) | 128 (≈ 255 µM) | 128 (≈ 255 µM) | 128 (≈ 255 µM) | 128 (≈ 255 µM) | 128 (≈ 255 µM) | 128 (≈ 255 µM) | 128 (≈ 255 µM) | 32 (≈ 63.8 µM) | 16 (≈ 31.9 µM) | 32 (≈ 63.8 µM) | 16 (≈ 31.9 µM) | 8 (≈ 15.9 µM) | 16 (≈ 31.9 µM) | 16 (≈ 31.9 µM) | 16 (≈ 31.9 µM) | 128 (≈ 255 µM) | CCS(=O)(=O)N1CCN(c2ccc(NC(=O)OC(Cn3ccnc3)c3ccc(F)cc3)cc2)CC1 (centres undefined) | MIC80 [21]: 128 µg/mL (≈ 255 µM); MIC80 [22]: 128 µg/mL (≈ 255 µM); MIC80 [23]: 128 µg/mL (≈ 255 µM); MIC80 [24]: 128 µg/mL (≈ 255 µM); MIC80 [25]: 128 µg/mL (≈ 255 µM); MIC80 (Nannizzia gypsea [26]): 128 µg/mL (≈ 255 µM); MIC80 (Nannizzia gypsea [27]): 128 µg/mL (≈ 255 µM); MIC80 (Nannizzia gypsea [28]): 128 µg/mL (≈ 255 µM); MIC50 (Candida albicans [29]): 128 µg/mL (≈ 255 µM); MIC50 (Candida albicans [30]): 128 µg/mL (≈ 255 µM); MIC50 (Candida albicans [31]): 128 µg/mL (≈ 255 µM); MIC50 (Candida albicans [32]): 128 µg/mL (≈ 255 µM); MIC50 (Candida albicans [33]): 128 µg/mL (≈ 255 µM)
3 | 2 (≈ 4.39 µM) | 8 (≈ 17.5 µM) | 16 (≈ 35.1 µM) | 128 (≈ 281 µM) | 16 (≈ 35.1 µM) | 64 (≈ 140 µM) | 128 (≈ 281 µM) | 4 (≈ 8.77 µM) | 8 (≈ 17.5 µM) | 64 (≈ 140 µM) | 64 (≈ 140 µM) | 64 (≈ 140 µM) | 8 (≈ 17.5 µM) | 32 (≈ 70.2 µM) | 8 (≈ 17.5 µM) | 8 (≈ 17.5 µM) | 16 (≈ 35.1 µM) | 8 (≈ 17.5 µM) | 8 (≈ 17.5 µM) | 64 (≈ 140 µM) | O=C(OC(Cn1ccnc1)c1ccc(Cl)cc1)N1CCN(c2ccc([N+](=O)[O-])cc2)CC1 (centres undefined) | MIC80 [21]: 32 µg/mL (≈ 70.2 µM); MIC80 [22]: 32 µg/mL (≈ 70.2 µM); MIC80 [23]: 32 µg/mL (≈ 70.2 µM); MIC80 [24]: 64 µg/mL (≈ 140 µM); MIC80 [25]: 32 µg/mL (≈ 70.2 µM); MIC80 (Nannizzia gypsea [26]): 32 µg/mL (≈ 70.2 µM); MIC80 (Nannizzia gypsea [27]): 16 µg/mL (≈ 35.1 µM); MIC80 (Nannizzia gypsea [28]): 64 µg/mL (≈ 140 µM); MIC50 (Candida albicans [29]): 32 µg/mL (≈ 70.2 µM); MIC50 (Candida albicans [30]): 16 µg/mL (≈ 35.1 µM); MIC50 (Candida albicans [31]): 16 µg/mL (≈ 35.1 µM); MIC50 (Candida albicans [32]): 128 µg/mL (≈ 281 µM); MIC50 (Candida albicans [33]): 8 µg/mL (≈ 17.5 µM)
